Experimental findings from ChEMBL document CHEMBL1121582, “Structure-activity relationship of diphenylthiourea antivirals” (1980) are described below.

Structures are written as SMILES.

Format in all cases: functional
Test [1] in a line: Antiviral activity was evaluated in vitro against human ECHO virus as toxicity zone in agar-diffusion plaque-inhibition test. The essentials: (§1)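 FL cell monolayers were infected with virus (adsorption 60 min at 20 °C) at a dose giving semiconfluent plaques in 24-48 h at 37 °C. Cells were overlaid with 1% agar in Eagle medium with 10% heated calf serum. 0.1 mL of compound, usually a 2-4% solution, went into 6 mm glass cylinders set in the agar. A second overlay held 0.02% neutral red. Plaque-inhibition and cytotoxicity zone diameters (mm) were read using 3-5 cylinders in at least two dishes. Grading: -, ≤5 mm; ±, 6-10; +, 11-20; ++, ≥20.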

A short description of test [2]: Antiviral activity was evaluated in vitro against human Coxsackie virus as toxicity zone in agar-diffusion plaque-inhibition test. In outline: as §1
Test [3] can be described thus: cells. As to conditions: Homo sapiens.
Test [4] has as its system Poliovirus 1. Briefly: Antiviral activity was evaluated in vitro against human poliovirus as toxicity zone in agar-diffusion plaque-inhibition test. The essentials: as §1
Test [5] concerns Poliovirus 1. Description: Antiviral activity was evaluated in vitro against human poliovirus as inhibition zone in agar-diffusion plaque-inhibition test. In outline:
as §1

A short description of test [6]: Antiviral activity was evaluated in vitro against human poliovirus as antiviral affect in agar-diffusion plaque-inhibition test - => inhibition diameter < = 5 mm. In outline:
as §1

A short description of test [7]: Antiviral activity was evaluated in vitro against human poliovirus as antiviral affect in agar-diffusion plaque-inhibition test (- => inhibition, diameter < = 5 mm). The essentials:
as §1

The species entered for test [8] is Homo sapiens. Description: Antiviral activity was evaluated in vitro against human Coxsackie virus as antiviral affect in agar-diffusion plaque-inhibition test (+/- => inhibition, diameter 6-10 mm). In outline:
as §1

For test [9], the species on record is Homo sapiens. Briefly: Antiviral activity was evaluated in vitro against human ECHO virus as antiviral affect in agar-diffusion plaque-inhibition test (+/- =>inhibition, diameter 6-10 mm). In outline: as §1
Test [10] can be described thus: cells. Particulars: Homo sapiens. This is another data set of the same source.
Test [11] is filed under the species Homo sapiens. Description: Antiviral activity was evaluated in vitro against human poliovirus as antiviral affect in agar-diffusion plaque-inhibition test(- => inhibition, diameter < = 5 mm). The essentials: as §1
The species entered for test [12] is Homo sapiens. Briefly: Antiviral activity was evaluated in vitro against human Coxsackie virus as antiviral affect in agar-diffusion plaque-inhibition test (- =>inhibition, diameter < = 5 mm). In outline:
(§2)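 FL cell monolayers in 90 mm dishes infected with virus dose giving semiconfluent plaques (adsorption 60 min, 20 °C), then 1% agar overlay in Eagle MM with 10% heated calf serum. Compound, 0.1 mL of usually 2-4% ethanol solution, was placed in 6 mm glass cylinders set in the agar. Concentrations were preliminarily checked as well-tolerated by the cells. Incubation was 24-48 h at 37 °C, followed by a second overlay of 1.5% agar with 0.02% neutral red. Read-out was the diameter of the plaque-inhibition zone and the cytotoxicity zone, using 3-5 cylinders per compound in ≥2 dishes. Scoring: - Δϕ ≤5 mm; ± 6-10; + 11-20; ++ ≥20 mm.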

A short description of test [13]: Antiviral activity was evaluated in vitro against human ECHO virus as antiviral affect in agar-diffusion plaque-inhibition test (- => inhibition, diameter < = 5 mm). In outline: as §2
Test [14] is filed under the species Homo sapiens. Briefly: Antiviral activity was evaluated in vitro against human ECHO virus as antiviral affect in agar-diffusion plaque-inhibition test (+ => inhibition diameter = 11-20 mm). The essentials: as §1
The species entered for test [15] is Homo sapiens. Description: Antiviral activity was evaluated in vitro against human Coxsackie virus as antiviral affect in agar-diffusion plaque-inhibition test (- => inhibition, diameter < = 5 mm). In outline:
as §2

For test [16], the species on record is Homo sapiens. Description: Antiviral activity was evaluated in vitro against human poliovirus as antiviral affect in agar-diffusion plaque-inhibition test (+/- => inhibition, diameter = 6-10 mm). In outline: as §1
The species entered for test [17] is Homo sapiens. Description: Antiviral activity was evaluated in vitro against human ECHO virus as antiviral affect in agar-diffusion plaque-inhibition test(- => inhibition, diameter < = 5 mm). The essentials: as §1
The species named for test [18] is Homo sapiens. Briefly: Antiviral activity was evaluated in vitro against human Coxsackie virus as antiviral affect in agar-diffusion plaque-inhibition test(- => inhibition, diameter < = 5 mm). In outline:
as §1

The nature of test [19]: cells. As to conditions: Homo sapiens. This is another data set of the same source.
The species entered for test [20] is Homo sapiens. Description: Antiviral activity was evaluated in vitro against human Coxsackie virus as antiviral affect in agar-diffusion plaque-inhibition test (- => inhibition diameter < = 5 mm). The essentials: as §2
Test [21] is filed under the species Homo sapiens. Briefly: Antiviral activity was evaluated in vitro against human poliovirus as antiviral affect in agar-diffusion plaque-inhibition test (- => inhibition diameter < = 5 mm). The essentials: as §1
Test [22] is filed under the species Homo sapiens. Briefly: Antiviral activity was evaluated in vitro against human ECHO virus as antiviral affect in agar-diffusion plaque-inhibition test (- => inhibition diameter < = 5 mm). The essentials: as §2

Consider `Nc1cccc(N/C(S)=N/c2ccccc2)c1`, for which the Toxicity zone in test [1] worked out at 20 mm; in [2], 16.7 mm; in the test on Poliovirus 1 [4], 18 mm. In “cells [3]”, this compound had an inhibition at 200 µM of 100%. Moreover, the Inhibition zone with Poliovirus 1 [5] is 28.3 mm.
With `Nc1cccc(NC(=O)Nc2ccccc2)c1`, the Antiviral effect result in [6] is “Not toxic”. The compound also came in with a Toxicity zone in the test on Poliovirus 1 [4] of 0 mm. In the test with Poliovirus 1 [5], this compound displayed an Inhibition zone of 0 mm.
In the case of `CC(=O)Nc1cccc(O)c1` [METACETAMOL], the Antiviral effect entry in test [7] is “Not toxic”. The compound also had a Toxicity zone in the test with Poliovirus 1 [4] of 0 mm. In the test on Poliovirus 1 [5], this compound came in with an Inhibition zone of 0 mm.
Turning to `Oc1cccc(/N=C(\S)Nc2cccc(O)c2)c1`, the Antiviral effect result in the test listed under Homo sapiens [8] and in the test listed under Homo sapiens [9] was “+/-” throughout. Further, the inhibition at 100 µM in the test “cells [10]” worked out at 73.5%. Moreover, the Toxicity zone in test [1] came to 29 mm; in test [2], 33.3 mm; in the test with Poliovirus 1 [4] it was 11.4 mm. In “cells [3]”, the inhibition at 200 µM turned out to be 89%. The compound further gave an Inhibition zone in the test on Poliovirus 1 [5] of 26.7 mm.
For the compound `Oc1ccc(/N=C(\S)Nc2ccc(O)cc2)cc1`, the Antiviral effect entry in the test listed under Homo sapiens [11] was “Not toxic”. The Toxicity zone in the test with Poliovirus 1 [4] was determined as 0 mm. In the test on Poliovirus 1 [5], this compound returned an Inhibition zone of 0 mm.
For the compound `Nc1ccc(/N=C(\S)Nc2ccc(N)cc2)cc1`, the Antiviral effect result in [6] was “Not toxic”. For the same compound, the Toxicity zone in the test with Poliovirus 1 [4] came to 0 mm. Besides, the Inhibition zone in the test with Poliovirus 1 [5] came out at 0 mm.
On to `Nc1cccc(O)c1` [3-AMINOPHENOL], for which the Antiviral effect entry in test [6] was “Not toxic”. In the test on Poliovirus 1 [4], the Toxicity zone stood at 0 mm. The compound further came in with an Inhibition zone with Poliovirus 1 [5] of 0 mm.
`Oc1ccccc1/N=C(/S)Nc1ccccc1`: the Antiviral effect entry (in test [7]; in the test listed under Homo sapiens [12]; in test [13]) was “Not toxic” in each case.
Take `Nc1ccc(NC(=O)Nc2ccccc2)cc1`: the Antiviral effect entry in test [6] is “Not toxic”. Besides, the Toxicity zone in the test on Poliovirus 1 [4] amounted to 0 mm. The same compound came in with an Inhibition zone in the test on Poliovirus 1 [5] of 0 mm.
Regarding `Nc1ccccc1/N=C(\S)Nc1ccccc1N`, the values for the Antiviral effect result in the test filed under Homo sapiens [8] and in the test filed under Homo sapiens [14] were “+/-” and “Not toxic”, respectively. The Toxicity zone in test [1] came to 43.5 mm; in test [2], 34 mm; in the test with Poliovirus 1 [4], 39.4 mm. The compound also registered an Inhibition zone with Poliovirus 1 [5] of 53.7 mm.
For `O=C(O)c1ccc(N/C(S)=N/c2ccccc2)cc1`, the Antiviral effect entry (in test [7]; in [13]; in the test listed under Homo sapiens [15]) was “Not toxic” throughout.
On to `Oc1ccc(N/C(S)=N/c2ccccc2)cc1`, for which the Antiviral effect entry in the test listed under Homo sapiens [16] is “+/-”; in test [13], “Not toxic”.
Consider `O=C(O)c1ccccc1/N=C(/S)Nc1ccccc1`, for which the Antiviral effect entry in the test listed under Homo sapiens [15] was “Not toxic”.
Take `O=C(O)c1cccc(N/C(S)=N/c2ccccc2)c1`: the Antiviral effect entry (in test [7]; in test [13]; in the test listed under Homo sapiens [15]) was “Not toxic” in each case.
On to `Nc1ccccc1NC(=O)Nc1ccccc1`, for which the Antiviral effect result in test [6] is “Not toxic”. This compound registered a Toxicity zone with Poliovirus 1 [4] of 0 mm. Also, the Inhibition zone with Poliovirus 1 [5] turned out to be 0 mm.
As for `NC(N)=S` [THIOUREA], the Antiviral effect entry in test [6] is “Not toxic”. In the test with Poliovirus 1 [4], this compound registered a Toxicity zone of 22 mm. Moreover, in the test with Poliovirus 1 [5], the Inhibition zone came out at 26 mm.
In the test “cells [10]”, `O=C(Nc1ccccc1)Nc1cccc(O)c1` had an inhibition at 100 µM of 66.3%. Further, the Antiviral effect result in the test filed under Homo sapiens [16], in the test listed under Homo sapiens [17] and in the test listed under Homo sapiens [18] was “Not toxic” each time. Besides, the Toxicity zone in [1] worked out at 6.5 mm; in [2], 6.5 mm; with Poliovirus 1 [4], 7.3 mm. For the same compound, in the test “cells [3]”, 200 µM produced 96.3% inhibition. This compound gave an Inhibition zone in the test with Poliovirus 1 [5] of 13.3 mm.
For the compound `O=C(O)c1ccc(N/C(S)=N/c2ccccc2)cc1O`, in “cells [3]”, the inhibition at 200 µM came out at 99.9%. The same compound yielded a Toxicity zone in the test on Poliovirus 1 [4] of 17.9 mm. Besides, in the test with Poliovirus 1 [5], the Inhibition zone turned out to be 36.1 mm.
Turning to `Oc1cccc(N/C(S)=N/c2ccccc2)c1`, the inhibition at 200 µM in “cells [3]” was found to be 99.9%. In addition, the Toxicity zone in the test with Poliovirus 1 [4] came to 15.8 mm. The same compound returned an Inhibition zone in the test with Poliovirus 1 [5] of 33 mm. In addition, in “cells [19]”, the inhibition at 100 µM was determined as 99.4%.
Regarding `O=C(Nc1ccccc1)Nc1ccc(O)cc1`, the Antiviral effect entry in test [6] is “Not toxic”. In the test on Poliovirus 1 [4], this compound came in with a Toxicity zone of 0 mm. The Inhibition zone in the test with Poliovirus 1 [5] amounted to 0 mm.
Turning to `Nc1ccc(N/C(S)=N/c2ccccc2)cc1`, the Antiviral effect entry in the test filed under Homo sapiens [20], in the test filed under Homo sapiens [21] and in the test filed under Homo sapiens [22] was “Not toxic” each time. This compound displayed a Toxicity zone in the test with Poliovirus 1 [4] of 0 mm. This compound also returned an Inhibition zone in the test with Poliovirus 1 [5] of 0 mm.
Consider `O=C(Nc1ccccc1)Nc1ccccc1O`, for which the Antiviral effect entry in test [7] was “Not toxic”. This compound had a Toxicity zone in the test with Poliovirus 1 [4] of 32 mm. This compound gave an Inhibition zone in the test on Poliovirus 1 [5] of 36.2 mm.
Regarding `Nc1ccccc1/N=C(/S)Nc1ccccc1`, the results for the Toxicity zone (in test [1]; in test [2]; in the test with Poliovirus 1 [4]) were 37 mm, 41 mm and 9 mm, respectively. Further, the Antiviral effect result in the test filed under Homo sapiens [17] and in the test filed under Homo sapiens [18] was “Not toxic” in each case. This compound also yielded an inhibition at 200 µM in “cells [3]” of 98.7%. Besides, the Inhibition zone with Poliovirus 1 [5] is 28 mm.
